The results in this text go back to ChEMBL document CHEMBL5390295, “Isolinderalactone Ameliorates the Pathology of Alzheimer's Disease by Inhibiting the JNK Signaling Pathway” (2023).

The source made the active and inactive calls. No cut-off for these calls is given here.

Assay [1] concerns Mus musculus. The assay can be described thus: Anti-alzheimer activity against APP/PS1 dE9 double transgenic mouse model assessed as decrease in escape latency at 5 mg/kg, ip administered once daily for 30 consecutive day measured on day 5 by morris water maze test. It counts as functional, organism-based. To be noted: time 30.0 day. A digest of the protocol:
(§1)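 Female APP/PS1 mice, 10 months old, about 30 g, 10 per group. Dosing was intraperitoneal in 1× PBS, once daily for one month (1 or 10 mg/kg test; 5 mg/kg donepezil). WT and untreated APP/PS1 controls got PBS. Morris water maze: training days 1–4, averaged escape latency. Day-5 probe trial ran 60 s with the platform removed, recording platform crossings and time per quadrant. Mean ± SEM.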

Assay [2] relates to Mus musculus. The assay can be described thus: Anti-alzheimer activity against APP/PS1 dE9 double transgenic mouse model assessed as increase in platform crossings at 5 mg/kg, ip administered once daily for 30 consecutive days […] by morris water maze test. Type of assay: functional, organism-based. To be noted: time 30.0 day. A digest of the protocol:
as §1

Assay [3] deals with Mus musculus. Description: Anti-alzheimer activity against APP/PS1 dE9 double transgenic mouse model assessed as increase in time spent in the target quadrant at 5 mg/kg, ip administered once daily for 30 consecutive days measured on day 5 by morris water maze test. To be noted: time 30.0 day. It counts as functional, organism-based. A digest of the protocol:
as §1

Assay [4] relates to Mus musculus. Description: Anti-alzheimer activity in hippocampus of APP/PS1 dE9 double transgenic mouse model assessed as reduction in glial cell aggregation at 5 mg/kg, ip administered once daily for 30 consecutive days by immunofluorescence staining. It counts as functional, organism-based. To be noted: time 30.0 day. A digest of the protocol:
(§2)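 Brains from dosed female APP/PS1 mice (10 months) were fixed in 4% paraformaldehyde at 4 °C for 24–48 h, taken through a sucrose gradient and OCT, and cut into 15 μm sections. Sections were permeabilized with 0.3% Triton X-100, blocked in 10% BSA for 1 h, and incubated with primary antibody overnight at 4 °C (1:200). Secondary was 1:500 for 1 h at 25 °C, with DAPI counterstain and confocal imaging, in triplicate.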

Assay [5] concerns Mus musculus. Description: Anti-alzheimer activity in hippocampus of APP/PS1 dE9 double transgenic mouse model assessed as reduction in amyloid beta plaque deposition at 5 mg/kg, ip administered once daily for 30 consecutive days by immunofluorescence staining. Type of assay: functional, organism-based. To be noted: time 30.0 day. A digest of the protocol: as §2
In assay [6] the test system is Mus musculus. Description: Anti-alzheimer activity in hippocampus of APP/PS1 dE9 double transgenic mouse model assessed as increase in SOD content at 5 mg/kg, ip administered once daily for 30 consecutive days by immunofluorescence analysis. To be noted: time 30.0 day. It counts as functional, organism-based.
The test system of assay [7] is Mus musculus. The assay can be described thus: Anti-alzheimer activity in hippocampus of APP/PS1 dE9 double transgenic mouse model assessed as decrease in MDA level at 5 mg/kg, ip administered once daily for 30 consecutive days […]. To be noted: time 30.0 day. Type of assay: functional, organism-based. The method in brief: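 Hippocampal tissue from dosed APP/PS1 mice was lysed in RIPA. SOD activity was read by WST-8/xanthine oxidase formazan kit assay and MDA by lipid peroxidation kit, with absorbance on a microplate reader.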

Assay [8] relates to Mus musculus. The assay can be described thus: Neuroprotective activity in APP/PS1 dE9 double transgenic mouse model assessed as improvement in spatial memory at 5 mg/kg, ip administered once daily for 30 consecutive days […] by morris water maze test. Type of assay: functional, organism-based. To be noted: time 30.0 day. A digest of the protocol: as §1
Assay [9] concerns PC-12. The assay can be described thus: Neuroprotective activity against Abeta1-42 induced rat PC12 cells assessed as effect on Bcl2/Bax ratio level at 1.25 uM preincubated for 0.5 hrs followed by Abeta1-42 induction and measured after 24 hrs by Western blot analysis. Type of assay: functional, cell-based. To be noted: time 24.5 hrs. The method in brief:
(§3)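 Aβ1–42 challenge in PC12 cells was 10 μM for 24 h after 3 h pretreatment at 10 μM. SP600125 (1.25 μM) was added 0.5 h before pretreatment where used. Cells were lysed in RIPA and protein measured by BCA. Blotting used PVDF transfer, 5% BSA/TBST block for 2 h, primaries 1:1000 overnight at 4 °C, and HRP secondary for 2 h. Bcl-2/Bax ratio and band intensities were quantified.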
(Immunoblotting shows a protein as a band on a membrane.)

Assay [10] has as its system PC-12. The assay can be described thus: Neuroprotective activity against Abeta1-42 induced rat PC12 cells assessed as effect on cleaved caspase-3 protein level at 1.25 uM preincubated for 0.5 hrs followed by Abeta1-42 induction and measured after 24 hrs by Western blot analysis. To be noted: time 24.5 hrs. It counts as functional, cell-based. The method in brief:
as §3

Take `COc1cc2c(cc1OC)C(=O)C(CC1CCN(Cc3ccccc3)CC1)C2` (stereo not given): the result in assay [1], in [2], in [3], in [4], in [5] and in assay [6] was Active. Besides, the result in [7] and in [8] was Active.

`O=C1c2ccccc2-c2n[nH]c3cccc1c23`: the result in assay [9] and in [10] was inactive.
